Data on eleven molecules can be found in ChEMBL document CHEMBL1124509, “Synthesis, cytotoxicity, and antiviral activity of certain 7-[(2-hydroxyethoxy)methyl]pyrrolo[2,3-d]pyrimidine nucleosides related to toyocamycin and sangivamycin” (J Med Chem, 1989).

Structures are written as SMILES.

One test is filed under the species Homo sapiens. In words: Cytotoxicity against Normal human diploid cells (human foreskin fibroblasts cells). The note with it: Fibroblast.
Test [1] is described as follows: Cytotoxicity against Monkey kidney cells(BSC-1 cells). The format is cell-based. The note with it: Cercopithecidae.
The test system of another test is Human alphaherpesvirus 1. In words: Antiviral activity was determined against Herpes simplex virus type 1 by Plaque-reduction assay. The format is functional, organism-based. The procedure, abridged: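 BSC-1 monolayers (MEM with Earle's salts, 10% FBS) infected with HSV-1 strain S-148, about 100 PFU per 0.2 mL; compound dissolved in overlay medium; plaques counted. IC50 by regression of percent inhibition on log concentration. Acyclovir or ganciclovir positive control, with sets rejected beyond 1.5 SD of control mean.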

In a further test the test system is Human betaherpesvirus 5. In words: Antiviral activity against Human cytomegalovirus in a plaque-reduction assay. The format is functional, organism-based. The procedure, abridged:
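HFF monolayers (MEM with Earle's salts, 10% FBS) infected with plaque-purified Towne strain HCMV, about 50 PFU per 0.2 mL inoculum; compound dissolved in overlay medium; plaques counted. IC50 from linear regression of percent inhibition against log concentration. Ganciclovir or acyclovir positive control run; sets rejected if control deviated >1.5 SD from its mean.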

In test [2] the test system is L1210. In words: Antiproliferative testing in vitro and its ability to inhibit the growth of L1210 murine leukemia cells determined at a concentration of 100 uM. The format is functional, Mus musculus. The procedure, abridged: (§1)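 L1210 mouse leukemia cells grown in static suspension culture in Fischer's medium for 3 days with test compound. Growth rate was taken as the slope of semilog cell number versus time, expressed as control doubling time as percent of treated doubling time, i.e. treated growth relative to control.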

The nature of test [3]: Cytotoxicity against human neoplastic cell line (KB). Type of test: cell-based. The procedure, abridged: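 KB cells (MEM with Hank's salts, 5% FBS) exposed to compound; incorporation of radioactive precursors, including [3H]dThd, into DNA, RNA and protein measured. An IC50 for each was obtained by regression on log concentration, and the three IC50s were averaged. Averages of two to four experiments.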

The subject of test [4] is L1210. The test is described as follows: Antiproliferative testing in vitro and its ability to inhibit the growth of L1210 murine leukemia cells determined at a concentration of 10 uM. Also on record: scale not given: the % may be the effect or the level left.
Test [5] relates to L1210. The test is described as follows: Antiproliferative testing in vitro and its ability to inhibit the growth of L1210 murine leukemia cells determined at a concentration of 10 uM. Type of test: functional, Mus musculus. Also on record: scale not given: the % may be the effect or the level left. The procedure, abridged: as §1

As for `NNC(=O)c1cn(COCCO)c2ncnc(N)c12`, the IC50 (in the test filed under Homo sapiens; in test [1]; with Human alphaherpesvirus 1; in the test on Human betaherpesvirus 5) was over 100 µM each time. The “Growth rate, % of control” value in the test on L1210 [2] amounted to 92%.

For `Nc1ncnc2c1ccn2COCCO`, the IC50 in the test filed under Homo sapiens was over 100 µM; in test [1], over 100 µM; in test [3], over 320 µM; in the test on Human alphaherpesvirus 1, over 100 µM; with Human betaherpesvirus 5, over 100 µM.

For `Nc1nc2c(ncn2COC(CO)CO)c(=O)[nH]1` [GANCICLOVIR], the IC50 in the test filed under Homo sapiens was over 100 µM; in test [1], over 100 µM; in test [3] it was 1000 µM; in the test on Human alphaherpesvirus 1 it was 2.3 µM; in the test with Human betaherpesvirus 5 it was 7.9 µM.

Take `NC(=NO)c1cn(COCCO)c2ncnc(N)c12`: the IC50 (in the test filed under Homo sapiens; in test [1]; with Human alphaherpesvirus 1; with Human betaherpesvirus 5) was over 100 µM in each case. The “Growth rate, % of control” value in the test with L1210 [2] is listed as 89%.

In the case of `NC(=S)c1cn(COCCO)c2ncnc(N)c12`, the IC50 in the test listed under Homo sapiens was 100 µM; in test [1], over 100 µM; in test [3], over 100 µM; with Human alphaherpesvirus 1 it was over 100 µM; in the test with Human betaherpesvirus 5 it was 11 µM. In addition, the Control with L1210 [4] is 93%.

For `CC(=O)OCCOCn1cc(C#N)c2c(N)ncnc21`, the 50% inhibitory concentration (IC50) (in the test filed under Homo sapiens; in test [1]; in the test with Human alphaherpesvirus 1; with Human betaherpesvirus 5) was over 100 µM each time.

For `N#Cc1cnc2n(COCCO)cnc(N)c1-2`, the IC50 is over 320 µM in the test listed under Homo sapiens, over 100 µM in test [1], over 100 µM in the test on Human alphaherpesvirus 1 and over 320 µM in the test on Human betaherpesvirus 5.

Take `Nc1nc2c(ncn2COCCO)c(=O)[nH]1` [ACYCLOVIR]: the IC50 was over 100 µM in the test listed under Homo sapiens, over 100 µM in test [1], over 100 µM in test [3] and 3.9 µM with Human alphaherpesvirus 1.

Take `NC(=O)c1cn(COCCO)c2ncnc(N)c12`: the IC50 is over 320 µM in the test listed under Homo sapiens; over 100 µM in test [1]; over 100 µM in test [3]; over 100 µM in the test on Human alphaherpesvirus 1; over 320 µM with Human betaherpesvirus 5. Further, in the test with L1210 [2], the “Growth rate, % of control” value is given as 100%.

Regarding `COC(=N)c1cn(COCCO)c2ncnc(N)c12`, the IC50 (in the test listed under Homo sapiens; in test [1]; in the test with Human alphaherpesvirus 1; with Human betaherpesvirus 5) was over 100 µM each time. Also, the Control in the test with L1210 [5] came out at 108%.

In the case of `N#Cc1cn(COCCO)c2ncnc(N)c12`, the IC50 in the test filed under Homo sapiens is over 100 µM; in test [1], over 320 µM; in test [3], over 100 µM; in the test on Human alphaherpesvirus 1, over 320 µM; in the test with Human betaherpesvirus 5 it was over 100 µM. This molecule also registered a Growth rate, % of control with L1210 [2] of 100%.
